{
  "source": "paper PMC4065302",
  "about": "(Diabetes Therapy, 2014)",
  "key": {"[1]": {"conditions": "acidic pH; no reference given; cited from earlier work"}, "[2]": {"assay": "Serum IAsp and IDeg pharmacokinetics", "type": "in vivo, human", "how_it_was_run": "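Subcutaneous abdominal dosing in T1DM subjects: insulin degludec 0.42 U/kg daily Days 1–5, insulin degludec/insulin aspart 0.6 U/kg on Day 6. Aspart was sampled predose to 12 h on Day 6. Degludec was sampled predose on Days 1–5, then to 48 h, plus 72, 96 and 120 h. Serum levels were measured by validated analyte-specific ELISAs; full analysis set n = 22.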"}, "[3]": {"conditions": "cited from earlier work"}, "[4]": {"test_system": "subjects with type 1 diabetes mellitus", "assay": "Safety and tolerability monitoring", "type": "in vivo, human", "conditions": "22 subjects", "how_it_was_run": "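Adults 18–65 y with T1DM on insulin ≥12 months. Regimen: insulin degludec 0.42 U/kg s.c. once daily (~8 p.m.) Days 1–5, then single insulin degludec/insulin aspart 0.6 U/kg s.c. on Day 6, with bolus insulin aspart as needed. Monitored: treatment-emergent AEs, confirmed hypoglycemia (severe per ADA, or plasma glucose <3.1 mmol/L or blood glucose <2.8 mmol/L), physical exam, vital signs, ECG, labs. Summarized descriptively.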"}, "[5]": {"conditions": "while IDeg steady state was being attained (Days 1-5)"}},
  "data": [
    {"substance": "Insulin glargine", "values": [
      {"measurement": "pH at which soluble", "setting": "[1]", "result": 4}
    ]},
    {"substance": "insulin aspart [IAsp]", "values": [
      {"measurement": "AUCIAsp,0–12h (total serum exposure of IAsp in IDegAsp)", "setting": "[2]; mean, n = 22, serum, ELISA, IDegAsp 0.6 U/kg s.c. (0.18 U/kg IAsp), Day 6", "result": "1,087 pmol h/L"},
      {"measurement": "t max,IAsp", "setting": "[2]; median, n = 22, serum, ELISA, IDegAsp 0.6 U/kg s.c., Day 6", "result": 1.33, "unit": "h"}
    ]},
    {"substance": "insulin degludec [IDeg]", "values": [
      {"measurement": "duration of action", "setting": "[3]", "result": "exceeding 42 h"},
      {"measurement": "half-life", "setting": "[3]; no reference given", "result": "> 24", "unit": "h"},
      {"measurement": "injection site reactions", "setting": "[4]; during the trial, s.c. administration", "result": "No injection site reactions"},
      {"measurement": "treatment-emergent changes in clinical laboratory parameters, vital signs, physical examination or ECG", "setting": "[4]; following subcutaneous administration", "result": "no significant treatment-emergent changes"},
      {"measurement": "confirmed hypoglycemic episodes", "setting": "[4]; [5]", "result": 22, "unit": "episodes"},
      {"measurement": "subjects with confirmed hypoglycemic episodes", "setting": "[4]; [5]", "result": 13, "unit": "subjects"},
      {"measurement": "time to clinical steady state", "setting": "[2]; once-daily IDeg 0.42 U/kg s.c.", "result": "2 to 3", "unit": "days"}
    ]}
  ]
}
